Measured values published in ChEMBL document CHEMBL5154910, “Preventing Influenza A Virus Infection by Mixed Inhibition of Neuraminidase and Hemagglutinin by Divalent Inhibitors” (J Med Chem, 2022).
Active and inactive are the calls of the source. No cut-off for these calls is given here.

Key:
[1] = Inhibition of Influenza A virus (A/Anascrecca/Spain/1460/2008(H7N9)) recombinant Neuraminidase using MUNANA as substrate incubated for 60 mins by fluorescence based assay
Summary of the method: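 Recombinant soluble tetrameric NA (N9 from A/Anascrecca/Spain/1460/2008 or N1 from A/Wisconsin/09/2013) was made in HEK293T cells and purified on Strep-Tactin. Compounds were serially diluted 1:2 in 50 mM Tris-HCl, 4 mM CaCl2, pH 6.0, with a fixed non-saturating amount of NA. MUNANA was added to 100 μM final, 37 °C for 60 min, then stopped with glycine/ethanol at pH 10.7. Fluorescence read at ex 340/em 490 nm; […].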

MDCK-II = test: Cytotoxicity against dog MDCK-II cells at 5 uM; assay type: toxicity, cell-based, Canis lupus familiaris
Summary of the method: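 MDCK-II monolayers were exposed to compound at the highest tested concentration of 5 μM in Opti-MEM at 37 °C, 5% CO2, for 4 days. Cytotoxicity was judged by microscopic inspection.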

[2] = Inhibition of Influenza virus A/Netherlands/602/2009 Neuraminidase using MUNANA as substrate incubated for 60 mins by fluorescence based whole virus assay
Summary of the method: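 Whole Neth09H1N1 virus served as the NA source in place of recombinant protein. Compounds were serially diluted 1:2 in 50 mM Tris-HCl, 4 mM CaCl2, pH 6.0, with a fixed non-saturating amount of virus. MUNANA was added to 100 μM final, 37 °C for 60 min, then stopped with 0.1 M glycine, 25% ethanol, pH 10.7. Fluorescence read at ex 340/em 490 nm; IC50 determined.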

Influenza A virus [3] = test: Antiviral activity against Influenza virus A/Netherlands/602/2009 assessed as inhibition of virus-LAMP1 binding at 10 uM by biolayer interferometry streptavidin sensor based assay; assay type: functional, organism-based
Summary of the method: (§1)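 Biolayer interferometry was run at 30 °C in PBS with Ca/Mg, shaking at 1000 rpm. Streptavidin sensors were loaded to saturation with biotinylated LAMP1 carrying increased α2,6-linked sialic acids, then dipped into Neth09H1N1 virus mixed with variable compound concentrations. […] Controls had no compound, or OC only.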

Influenza A virus [4] = test: Inhibition of Influenza virus A/Netherlands/602/2009 hemagglutinin assessed as reduction of virus-LAMP1 binding in presence of oseltamivir carboxylate by biolayer interferometry; summary of the method: as §1

| SMILES | IC50 [1] | Activity (MDCK-II) | IC50 [2] | inhibition (Influenza A virus [3]) | inhibition (Influenza A virus [4]) |
| --- | --- | --- | --- | --- | --- |
| C#CCCCC[C@@H](CC)O[C@@H]1OC(C(=O)O)=C[C@H](O)[C@H]1NC(C)=O | 28200 nM | – | – | – | – |
| CCC(CC)O[C@@H]1OC(C(=O)O)=C[C@H](O)[C@H]1NC(C)=O | 470 nM | – | – | – | – |
| CC[C@@H](CCCCc1cn([C@H]2[C@H](OC(C)=O)[C@@H](OC(C)=O)[C@H](n3cc(CCCC[C@H](CC)O[C@@H]4OC(C(=O)O)=C[C@H](O)[C@H]4NC(C)=O)nn3)O[C@@H]2CO)nn1)O[C@@H]1OC(C(=O)O)=C[C@H](O)[C@H]1NC(C)=O | 5200 nM | Non-Toxic | 1500 nM | – | – |
| CC[C@@H](CCCCc1cn([C@H]2[C@H](O)[C@@H](O)[C@H](n3cc(-c4ccc(-c5cn([C@@H]6O[C@H](CO)[C@@H](n7cc(-c8cc(O)c(-c9cn([C@@H]%10O[C@H](CO)[C@@H](n%11cc(-c%12ccc(-c%13cn([C@@H]%14O[C@H](CO)[C@@H](n%15cc(CCCC[C@H](CC)O[C@@H]%16OC(C(=O)O)=C[C@H](O)[C@H]%16NC(C)=O)nn%15)[C@H](O)[C@H]%14O)nn%13)cc%12)nn%11)[C@H](O)[C@H]%10O)nn9)cc8O)nn7)[C@H](O)[C@H]6O)nn5)cc4)nn3)O[C@@H]2CO)nn1)O[C@@H]1OC(C(=O)O)=C[C@H](N)[C@H]1NC(C)=O | – | Non-Toxic | – | Active | – |
| C#CCCC[C@H](CC)O[C@@H]1CC(C(=O)O)=C[C@H](O)[C@H]1NC(C)=O | 2900 nM | Non-Toxic | – | Active | – |
| CC[C@@H](CCCCc1cn([C@H]2[C@H](O)[C@@H](O)[C@H](n3cc(-c4ccc(-c5cn([C@H]6[C@H](O)[C@@H](O)[C@H](n7cc(-c8ccc(-c9cn([C@@H]%10O[C@H](CO)[C@@H](n%11cc(CCCC[C@H](CC)O[C@@H]%12OC(C(=O)O)=C[C@H](O)[C@H]%12NC(C)=O)nn%11)[C@H](O)[C@H]%10O)nn9)cc8)nn7)O[C@@H]6CO)nn5)cc4)nn3)O[C@@H]2CO)nn1)O[C@@H]1OC(C(=O)O)=C[C@H](O)[C@H]1NC(C)=O | – | Non-Toxic | – | Active | Active |
| CC[C@@H](CCCCc1cn([C@H]2[C@H](OC(C)=O)[C@@H](OC(C)=O)[C@H](n3cc(CCCC[C@H](CC)O[C@@H]4OC(C(=O)O)=C[C@H](O)[C@H]4NC(C)=O)nn3)O[C@@H]2COC(C)=O)nn1)O[C@@H]1OC(C(=O)O)=C[C@H](O)[C@H]1NC(C)=O | – | Non-Toxic | – | – | – |
| CCC(CC)O[C@@H]1C=C(C(=O)O)C[C@H](N)[C@H]1NC(C)=O [OSELTAMIVIR CARBOXYLATE] | – | Non-Toxic | – | – | – |
| CC[C@@H](CCCCc1cn([C@H]2[C@H](O)[C@@H](O)[C@H](n3cc(-c4ccc(-c5cn([C@@H]6O[C@H](CO)[C@@H](n7cc(CCCC[C@H](CC)O[C@@H]8OC(C(=O)O)=C[C@H](O)[C@H]8NC(C)=O)nn7)[C@H](O)[C@H]6O)nn5)cc4)nn3)O[C@@H]2CO)nn1)O[C@@H]1OC(C(=O)O)=C[C@H](O)[C@H]1NC(C)=O | 3300 nM | Non-Toxic | 80 nM | Active | – |
